PAFAH1B3 FP inh – inhibitors of human PAFAH1B3 | Q15102 | recombinant PAFAH1B3, FP-rhodamine probe, fluorescence polarization | inhibition, % at 3.39 µM | 340,000 compounds, 0.28% hits;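 active means inhibition above the screen-wide average of all tested compounds plus 3 SD, cut at about 25% in these data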;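 further: 0% = enzyme with DMSO only and 100% = wells lacking PAFAH1B3 protein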
PAFAH2 FP inh – PAFAH2 (human) inhibition; 340,000 compounds, 0.99% hits; Q99487; inhibition, % at 3.39 µM; AID 492956; recombinant PAFAH2, FP-rhodamine activity probe, fluorescence polarization;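 active means inhibition above the mean over all tested compounds plus 3 SD, cut at about 30% in these data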;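 further: inhibitors block probe labeling of enzyme so polarization drops; 0% = enzyme with DMSO and 100% = wells lacking PAFAH2 protein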
HTRA1 inhibitor – inhibitors of human serine peptidase HTRA1; AID 504803; 340,000 compounds, 0.5% hits; Q92743; recombinant HTRA1, FP-rhodamine activity-based probe, fluorescence polarization; inhibition, % at 5.96 µM; in the data active means inhibition above about 36%;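 further: 0% = enzyme with DMSO and 100% = wells lacking enzyme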
Target sequence (Q92743 whole entry, looked up): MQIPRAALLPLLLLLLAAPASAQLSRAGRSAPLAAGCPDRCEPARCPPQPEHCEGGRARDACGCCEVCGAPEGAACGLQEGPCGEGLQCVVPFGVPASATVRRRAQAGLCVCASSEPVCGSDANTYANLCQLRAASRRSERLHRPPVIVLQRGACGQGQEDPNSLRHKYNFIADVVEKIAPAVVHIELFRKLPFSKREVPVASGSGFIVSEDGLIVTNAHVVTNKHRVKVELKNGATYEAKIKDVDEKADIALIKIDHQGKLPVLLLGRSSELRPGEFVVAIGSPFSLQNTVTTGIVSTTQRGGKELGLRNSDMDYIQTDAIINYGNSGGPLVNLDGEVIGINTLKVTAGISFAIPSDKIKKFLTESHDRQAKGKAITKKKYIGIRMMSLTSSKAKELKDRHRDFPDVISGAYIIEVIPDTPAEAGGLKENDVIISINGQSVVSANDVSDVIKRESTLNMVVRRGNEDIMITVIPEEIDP
ABHD4 inh – ABHD4 (mouse) inhibition, primary FP screen; Q8VD66; AID 720543; inhibition, % at 8.92 µM; 370,000 compounds, 0.54% hits; purified mABHD4, FP-Rh probe fluorescence polarization;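 active means inhibition exceeding the mean over every tested compound plus 3 SD, cut at about 30% in these data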;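 further: 0% = plate median of compound wells and 100% = S159A mutant with DMSO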
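system = mouse ABHD4 enzyme, wild type | medium = HEPES pH 7.0, NaCl, Pluronic buffer | also added = FP-Rh probe | incubation = Enzyme–compound pre-incubation 45 min, then probe 60 min, both 25 °C | technique = fluorescence polarization, excitation 525 nm, emission 598 nm, BODIPY TMR filters | controls = S159A mutant high control, sample median low control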
PAFAH1B2 inh – inhibitors of human PAFAH1B2; inhibition, % at 3.39 µM; 340,000 compounds, 1.2% hits; AID 492953; P68402; recombinant PAFAH1B2, FP-rhodamine activity probe, fluorescence polarization;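 active means inhibition above the mean of all tested compounds plus 3 SD, cut at about 24% in these data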;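 further: 0% = enzyme with DMSO and 100% = wells lacking PAFAH1B2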
pPAFAH inh – pPAFAH (human) enzyme inhibition. AID 463082. 330,000 compounds, 1.5% hits. inhibition, % at 3.39 µM. Q13093. recombinant pPAFAH, FP-rhodamine probe fluorescence polarization;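 active means inhibition above the mean inhibition across the screen plus 3 SD, cut at about 25% in these data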;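 further: inhibitors block binding of the rhodamine activity-based probe so polarization drops; 0% = enzyme with DMSO and 100% = wells lacking pPAFAH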
pPAFAH confirm – pPAFAH (human) inhibition, confirmed. recombinant pPAFAH, FP-Rh probe fluorescence polarization. shares compounds with pPAFAH inh. 2,300 compounds, 72% hits. AID 463230. inhibition, % at 3.39 µM;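 active means mean inhibition of the triplicate above the hit cutoff set for the earlier primary screen, cut at about 25% in these data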;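 further: 0% = enzyme with DMSO and 100% = wells lacking pPAFAH enzyme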
* marks the source's active call; other numbers are inactive results; / = no result given. Rows were chosen to be rich in hits. Some 2.8% of all compounds tested hit in one or more screens of this group.

SMILES | PAFAH1B3 FP inh | PAFAH2 FP inh | HTRA1 inhibitor | ABHD4 inh | PAFAH1B2 inh | pPAFAH inh | pPAFAH confirm
Cc1ccc(NS(=O)(=O)c2ccc3[nH]c(=O)oc3c2)c(C)c1 | -2 | 1 | -2 | -1 | 7 | 75* | 71*
COc1cc(N2C(=O)NC3CC2(C)Oc2ccccc23)cc(OC)c1OC (configuration not stated) | 9 | -5 | 1 | -3 | 4 | 35* | 2
CSCCC(NC(=O)c1ccccc1)C(=O)N(C)CC(=O)Nc1ccc(N2CCOCC2)cc1 (configuration not stated) | 5 | 9 | 2 | 7 | 3 | 36* | 32*
O=C(Nc1ccc(Cl)c(Cl)c1)C1CCN(c2ncccn2)CC1 | / | / | / | -13 | / | / | /
O=C1c2ccc(-c3ccc(F)cc3OCc3ccccc3)cc2S(=O)(=O)c2cccc(C(=O)N3CCCC3)c21 | 5 | 8 | -4 | / | 12 | 46* | 45*
Cc1cc2ccccc2n1CCNC(=O)c1ccccc1 | 1 | -1 | 7 | 9 | 1 | 4 | /
CCOc1ccc(CNC(=S)N/N=C\c2ccc([N+](=O)[O-])cc2)cc1 | 5 | 4 | 2 | -2 | -5 | 4 | /
COCC#Cc1cnc2c(c1)C(=O)N([C@@H](C)CO)C[C@H](C)[C@H](CN(C)C(=O)c1ccc3c(c1)OCO3)O2 | / | / | / | -3 | / | / | /
CSc1ncccc1C(=O)OCC(=O)Nc1ccc(C)c(S(=O)(=O)N2CCOCC2)c1 | 1 | 29 | -5 | 1 | 3 | 6 | /
O=S1(=O)c2ccc(N3CC[C@H](O)C3)cc2O[C@@H]2CCN1C2 | / | / | / | -4 | / | / | /
CCCNC(=O)c1ccc(N2CC3CC(C2)c2cccc(=O)n2C3)c(NC(=O)Nc2ccc(CC)cc2)c1 (configuration not stated) | 4 | 19 | -6 | 13 | -2 | 88* | 92*
CC(C)N(C(=O)COC(=O)c1ccc(Cl)nc1)C(C)C | 7 | 2 | -1 | 9 | -2 | 1 | /
CCCCCN1CCCCC(NC(=O)c2cc(OC)c(OC)c(OC)c2)C1=O (configuration not stated) | / | / | / | -2 | / | / | /
COc1cccc(N(C)C(=O)[C@@H](C2CC2)[C@@H](O)c2ccc(C(C)=O)cc2)c1 | / | / | / | -2 | / | / | /
Cc1cc([N+](=O)[O-])ccc1Nc1nc2ccccc2n2cnnc12 | 4 | -3 | 2 | 5 | 8 | 37* | 5
CCn1c2ccccc2c2cc(NC(=O)CSc3nnc(-c4ccccc4)n3Cc3ccco3)ccc21 | / | / | / | 17 | / | / | /
O=C(CN1C(=O)/C(=C/c2ccco2)SC1=S)Nc1ccc(C(=O)O)c(O)c1 | 7 | 9 | -17 | -22 | -1 | 41* | 14
CC1CC(C)CN(CCCNS(=O)(=O)c2cc3c(cc2Br)CCN3C(=O)C2CC2)C1 (configuration not stated) | / | / | / | -4 | / | / | /
Cc1cc(C)c(S(=O)(=O)/N=C2\C=CC(=O)C(Cl)=C2)c(C)c1 | 12 | 31* | 19 | / | 6 | 65* | 57*
COc1ccc(NS(=O)(=O)c2ccc(N/N=C(\C)c3ccncc3)c([N+](=O)[O-])c2)cc1 | 17 | 0 | -2 | -8 | 7 | 57* | 55*
Oc1nc(Nc2cccc(Cl)c2)sc1/C=C1\C=Nc2ccccc21 | 15 | -4 | -21 | -6 | 10 | 37* | 29*
O=C(SCc1c(O)c2ccccc2oc1=O)c1ccccc1 | / | / | -7 | -3 | / | / | /
O=C(CCc1ccc(S(=O)(=O)N2CCOCC2)cc1)N/N=C/c1ccc(F)cc1F | 3 | -11 | 1 | -4 | 1 | 5 | /
O=Cc1ccc(C(=O)OCC(=O)NCCC2=CCCCC2)cc1 | 1 | 23 | -9 | 5 | -2 | 7 | /
CC(=O)c1cccc(-c2ccc3c(=O)[nH]c(Nc4ccccc4)cc3c2)c1 | 52* | 23 | 14 | 7 | 13 | 48* | 28*
O=C(CN1C(=O)CSC1=O)NCc1ccccc1 | 1 | -8 | 5 | -1 | 0 | 78* | -7
O=C1NC(=Nc2ccc3ccccc3c2)S/C1=C/c1ccco1 | 1 | 5 | -6 | 6 | 13 | 55* | 22
CC(C)NC(=O)NC(=O)COC(=O)/C=C/c1ccc2c(c1)OCO2 | 5 | 7 | -1 | 0 | 2 | -4 | /
CN1CCN(CCCN2c3ccccc3Sc3ccc(C(F)(F)F)cc32)CC1 | 9 | -1 | 10 | 29 | 3 | 37* | 30*
